System: HEK-293T
Experiment: Multiplex assay against HEK293T;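 as to Population Tubulin-Different-Phenotype (%): share of the cells with healthy nuclei that show this phenotype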
Format: toxicity, cell-based
Settings: human
In short: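 Tubulin, mitochondrial-mass and membrane-permeability phenotypes are per cents of healthy-nucleus cells. Cells were gated by CellPathfinder machine learning into Hoechst high-intensity objects or normal cells, normal cells into healthy, pyknosed or fragmented nuclei, and pyknosed cells into mitotic or apoptotic. Before that, live cells stained at seeding with Hoechst33342, BioTracker Green Microtubule Cytoskeleton Dye, MitoTracker Red and Annexin V Alexa Fluor 680 were imaged on a CQ1 microscope at 37°C and 5% CO2 after compound addition.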

[1] = 12 h, 1 µM, compound concentration 1 uM, replicate 1
[2] = 12 h, 1 µM, compound concentration 1 uM, replicate 2
[3] = 12 h, 10 µM, compound concentration 10 uM, replicate 1
[4] = 12 h, 10 µM, compound concentration 10 uM, replicate 2
[5] = 24 h, 1 µM, compound concentration 1 uM, replicate 1
[6] = 24 h, 1 µM, compound concentration 1 uM, replicate 2
[7] = 24 h, 10 µM, compound concentration 10 uM, replicate 1
[8] = 24 h, 10 µM, compound concentration 10 uM, replicate 2
[9] = 48 h, 1 µM, compound concentration 1 uM, replicate 1
[10] = 48 h, 1 µM, compound concentration 1 uM, replicate 2
[11] = 48 h, 10 µM, compound concentration 10 uM, replicate 1
[12] = 48 h, 10 µM, compound concentration 10 uM, replicate 2

Q: Which results are given for `CN(C)C(=O)/C(C#N)=C/c1ccc(-c2nc3cnc4[nH]ccc4c3n2C2CCCCC2)o1`?
A: Population Apoptotic (%) [1]: 48%; Population Fragmented Nuclei (%) [1]: 9%; Population Healthy Nuclei (%) [1]: 42%; Population Hoechst High Intensity Objects (%) [1]: 12%; Population Membrane Permeable-Phenotype (%) [1]: 2%; Population Mitochondria Different-Phenotype (%) [1]: 68%; Population Mitotic Cells (%) [1]: 51%; Population Normal (%) [1]: 87%; Population Pyknosed Nuclei (%) [1]: 48%; Population Tubulin-Different-Phenotype (%) [1]: 44%; Total Cell Count [1]: 283; Population Apoptotic (%) [2]: 21%; Population Fragmented Nuclei (%) [2]: 6%; Population Healthy Nuclei (%) [2]: 46%; Population Hoechst High Intensity Objects (%) [2]: 5%; Population Membrane Permeable-Phenotype (%) [2]: 5%; Population Mitochondria Different-Phenotype (%) [2]: 36%; Population Mitotic Cells (%) [2]: 78%; Population Normal (%) [2]: 94%; Population Pyknosed Nuclei (%) [2]: 46%; Population Tubulin-Different-Phenotype (%) [2]: 37%; Total Cell Count [2]: 175; Population Apoptotic (%) [3]: 41%; Population Fragmented Nuclei (%) [3]: 24%; Population Healthy Nuclei (%) [3]: 39%; Population Hoechst High Intensity Objects (%) [3]: 37%; Population Membrane Permeable-Phenotype (%) [3]: 17%; Population Mitochondria Different-Phenotype (%) [3]: 63%; Population Mitotic Cells (%) [3]: 58%; Population Normal (%) [3]: 62%; Population Pyknosed Nuclei (%) [3]: 36%; Population Tubulin-Different-Phenotype (%) [3]: 60%; Total Cell Count [3]: 451; Population Apoptotic (%) [4]: 32%; Population Fragmented Nuclei (%) [4]: 17%; Population Healthy Nuclei (%) [4]: 43%; Population Hoechst High Intensity Objects (%) [4]: 25%; Population Membrane Permeable-Phenotype (%) [4]: 15%; Population Mitochondria Different-Phenotype (%) [4]: 50%; Population Mitotic Cells (%) [4]: 67%; Population Normal (%) [4]: 74%; Population Pyknosed Nuclei (%) [4]: 39%; Population Tubulin-Different-Phenotype (%) [4]: 79%; Total Cell Count [4]: 219; Population Apoptotic (%) [5]: 46%; Population Fragmented Nuclei (%) [5]: 10%; Population Healthy Nuclei (%) [5]: 45%; Population Hoechst High Intensity Objects (%) [5]: 14%; Population Membrane Permeable-Phenotype (%) [5]: 2%; Population Mitochondria Different-Phenotype (%) [5]: 60%; Population Mitotic Cells (%) [5]: 53%; Population Normal (%) [5]: 85%; Population Pyknosed Nuclei (%) [5]: 44%; Population Tubulin-Different-Phenotype (%) [5]: 40%; Total Cell Count [5]: 316; Population Apoptotic (%) [6]: 21%; Population Fragmented Nuclei (%) [6]: 8%; Population Healthy Nuclei (%) [6]: 68%; Population Hoechst High Intensity Objects (%) [6]: 2%; Population Membrane Permeable-Phenotype (%) [6]: 10%; Population Mitochondria Different-Phenotype (%) [6]: 23%; Population Mitotic Cells (%) [6]: 78%; Population Normal (%) [6]: 97%; Population Pyknosed Nuclei (%) [6]: 22%; Population Tubulin-Different-Phenotype (%) [6]: 34%; Total Cell Count [6]: 239; Population Apoptotic (%) [7]: 44%; Population Fragmented Nuclei (%) [7]: 25%; Population Healthy Nuclei (%) [7]: 39%; Population Hoechst High Intensity Objects (%) [7]: 41%; Population Membrane Permeable-Phenotype (%) [7]: 9%; Population Mitochondria Different-Phenotype (%) [7]: 61%; Population Mitotic Cells (%) [7]: 55%; Population Normal (%) [7]: 58%; Population Pyknosed Nuclei (%) [7]: 35%; Population Tubulin-Different-Phenotype (%) [7]: 57%; Total Cell Count [7]: 448; Population Apoptotic (%) [8]: 34%; Population Fragmented Nuclei (%) [8]: 22%; Population Healthy Nuclei (%) [8]: 56%; Population Hoechst High Intensity Objects (%) [8]: 30%; Population Membrane Permeable-Phenotype (%) [8]: 7%; Population Mitochondria Different-Phenotype (%) [8]: 49%; Population Mitotic Cells (%) [8]: 65%; Population Normal (%) [8]: 69%; Population Pyknosed Nuclei (%) [8]: 21%; Population Tubulin-Different-Phenotype (%) [8]: 72%; Total Cell Count [8]: 280; Population Apoptotic (%) [9]: 45%; Population Fragmented Nuclei (%) [9]: 13%; Population Healthy Nuclei (%) [9]: 49%; Population Hoechst High Intensity Objects (%) [9]: 13%; Population Membrane Permeable-Phenotype (%) [9]: 2%; Population Mitochondria Different-Phenotype (%) [9]: 21%; Population Mitotic Cells (%) [9]: 54%; Population Normal (%) [9]: 86%; Population Pyknosed Nuclei (%) [9]: 37%; Population Tubulin-Different-Phenotype (%) [9]: 30%; Total Cell Count [9]: 381; Population Apoptotic (%) [10]: 15%; Population Fragmented Nuclei (%) [10]: 9%; Population Healthy Nuclei (%) [10]: 80%; Population Hoechst High Intensity Objects (%) [10]: 3%; Population Membrane Permeable-Phenotype (%) [10]: 8%; Population Mitochondria Different-Phenotype (%) [10]: 5%; Population Mitotic Cells (%) [10]: 84%; Population Normal (%) [10]: 96%; Population Pyknosed Nuclei (%) [10]: 10%; Population Tubulin-Different-Phenotype (%) [10]: 21%; Total Cell Count [10]: 389; Population Apoptotic (%) [11]: 46%; Population Fragmented Nuclei (%) [11]: 26%; Population Healthy Nuclei (%) [11]: 46%; Population Hoechst High Intensity Objects (%) [11]: 34%; Population Membrane Permeable-Phenotype (%) [11]: 13%; Population Mitochondria Different-Phenotype (%) [11]: 29%; Population Mitotic Cells (%) [11]: 53%; Population Normal (%) [11]: 65%; Population Pyknosed Nuclei (%) [11]: 27%; Population Tubulin-Different-Phenotype (%) [11]: 40%; Total Cell Count [11]: 490; Population Apoptotic (%) [12]: 35%; Population Fragmented Nuclei (%) [12]: 18%; Population Healthy Nuclei (%) [12]: 67%; Population Hoechst High Intensity Objects (%) [12]: 21%; Population Membrane Permeable-Phenotype (%) [12]: 10%; Population Mitochondria Different-Phenotype (%) [12]: 17%; Population Mitotic Cells (%) [12]: 64%; Population Normal (%) [12]: 78%; Population Pyknosed Nuclei (%) [12]: 13%; Population Tubulin-Different-Phenotype (%) [12]: 49%; Total Cell Count [12]: 338

Source: ChEMBL document CHEMBL4689842, “EUbOPEN Chemogenomics Library wave 1” (2021)
